Source: PubChem BioAssay
The list is not random: actives were taken first. Their share in the collection is about 2.5%.
Vif imaging – HIV Vif self-association inhibitors, primary screen, imaging, HEK293T, single point. HEK293T cells, Vif self-association by quenched fluorescence, 24 h. inhibition, % at 7.49 µM. AID 602346, 2012. 0.35% of 340,000 active; in the data active = inhibition above about 50%, passing the limit was not always enough
TAG inh – inhibitors of triacylglycerol accumulation, primary screen, cell-based, uHTS, fluorescence, H9c2. H9c2 cells, Nile Red lipid (TAG) fluorescence; cells loaded with 200 µM oleic acid. inhibition, % at 12.5 µM. 0.66% of 230,000 active;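 active = pattern-corrected inhibition of lipid staining of at least 50% with the nuclear-stain viability signal not falling by more than 50%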;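 also: 0% = DMSO wells and 100% = triacsin C control wells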
SMARCA2 act – SMARCA2 (BRM) function activators, primary screen, cell-based, luminescence, high throughput. 1% of 370,000 active. MG213 cells, MMTV-luciferase reporter, dexamethasone, overnight. activation, % at 9.1 µM; in the data active = activation above about 7.8%;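 also: 0% = vehicle wells and 100% = reference activator wells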
SR-BI HDL uptake – inhibitors of SR-BI mediated HDL lipid uptake, primary screen, ldlA[mSR-BI] cells, fluorescence, single point. 0.96% of 320,000 active. ldlA[mSR-BI] CHO cells, DiI-HDL uptake fluorescence, 3 h. Scavenger receptor class B member 1 (Mus musculus), Q61009. AID 488896, 2010. inhibition, % at 12.5 µM;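 active = mean replicate inhibition of at least 70% and a set share of replicates each scoring 70 or more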;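 also: 0% = median of neutral control wells and 100% = median of positive control wells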
Target sequence (Q61009 whole entry, looked up): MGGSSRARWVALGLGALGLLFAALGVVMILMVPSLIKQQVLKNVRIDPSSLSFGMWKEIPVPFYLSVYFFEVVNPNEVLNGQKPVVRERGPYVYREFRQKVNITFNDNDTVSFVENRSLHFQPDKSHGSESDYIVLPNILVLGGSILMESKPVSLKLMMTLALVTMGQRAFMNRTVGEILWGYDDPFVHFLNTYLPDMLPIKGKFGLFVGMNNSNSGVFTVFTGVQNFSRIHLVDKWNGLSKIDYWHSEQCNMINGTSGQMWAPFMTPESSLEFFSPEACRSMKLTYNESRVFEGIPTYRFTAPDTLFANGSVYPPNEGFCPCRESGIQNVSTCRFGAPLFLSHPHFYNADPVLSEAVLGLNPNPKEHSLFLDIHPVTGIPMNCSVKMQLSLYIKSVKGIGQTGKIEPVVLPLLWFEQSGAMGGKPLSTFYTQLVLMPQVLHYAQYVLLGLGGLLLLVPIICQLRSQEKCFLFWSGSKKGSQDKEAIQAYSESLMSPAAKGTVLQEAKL
SR-BI uptake up – activators of SR-BI mediated DiI-HDL uptake, primary screen, ldlA[mSR-BI] CHO cells, DiI fluorescence | activation, % at 12.5 µM | 0.096% of 320,000 active | AID 504775, 2011 | 3 h; 100 = double the neutral-control signal;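 active = mean replicate activation of at least 60% and every replicate at or above 60%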;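 also: 0% = median plate neutral-control signal and 100% = twice that signal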
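Test system: SR-BI-overexpressing, LDLR-lacking CHO cells. Measured by: DiI fluorescence, bottom read. Medium: Ham's F12 with 0.5% BSA, HEPES 25 mM, pH 7.4. Timing: 3 h uptake period with compound, 37 °C.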
* = called active by the depositor; ? = inconclusive; · = not tested or not shown.

SMILES	Vif imaging	TAG inh	SMARCA2 act	SR-BI HDL uptake	SR-BI uptake up
CC(C)(C)C1CCC(=NNC(=O)c2ccccc2-n2cccc2)CC1 (stereo unspecified)	·	·	11.1*	-121.3	?
COc1ccc(Cl)cc1NC(=O)Nc1cccc([N+](=O)[O-])c1C	-2.2	·	0.8	78.1*	-78.1
Cc1c(O)ccc(/C=N/Nc2nc(-c3cccnc3)nc3ccccc23)c1O	1.3	68.8*	-0.1	36.7	-36.7
Cc1nc2cc(-c3ccccc3)nn2c(C)c1CCC(=O)NC(C)c1ccc2c(c1)OCCO2 (stereo unspecified)	3.9	17.7	-6.7	77.0*	-77.0
O=C(CCN1C(=O)/C(=C/C=C/c2ccccc2)SC1=S)Nc1cccnc1	56.7*	-2.3	-2.5	0.8	-0.8
O=S1(=O)N[C@H](Cc2ccccc2)COc2cccc(N3CCCCC3)c21	·	·	-5.9	·	·
O=C(COC(=O)/C=C/C(=O)OCC(=O)Nc1ccccc1F)Nc1ccccc1F	79.4*	20.9	-2.4	·	·
COc1cc(NC(=O)COc2cccc3c2OC(C)(C)C3)cc(OC)c1OC	20.5	-22.5	-4.7	88.0*	-88.0
COc1ccc(N2CC(O)=C(c3nc(-c4ccccc4)cs3)C2=N)cc1	-0.4	-16.3	-3.8	·	·
C/C(CC(=O)Nc1ccc(Cl)c(C(F)(F)F)c1)=N\NC(N)=S	-3.7	-3.0	-4.4	80.1*	-80.1
C/C(=N\Nc1ccc([N+](=O)[O-])cc1)c1ccc(O)cc1	4.0	·	-3.3	74.0*	-74.0
Cc1cc(N2CCCCC2)n2nc(C)c(-c3ccccc3)c2n1	-7.2	32.9	-0.4	52.2	-52.2
CCOC(=O)N1CCN(Cc2nc3cc(NC(=O)c4cccs4)ccc3n2CC)CC1	3.7	·	-1.1	25.6	-25.6
COc1ccc(-c2cnc3c(NC(C)=O)cc(-c4cccc(C(=O)NCCN(C)C)c4)cn23)cc1OC	·	54.8	4.1	·	·
O=C(Nc1ccc(F)cc1)OCc1cn(Cc2ccccc2F)nn1	·	·	-2.1	·	·
CCCCc1c(-c2ccccc2OC)ncn1Cc1ccc([N+](=O)[O-])cc1	·	·	-1.2	·	·
c1cc2ccc3ccc(CN4CCOCC4)c4ccc(c1)c2c34	·	·	2.7	-3.4	3.4
Cc1cccc(N=Nc2c(N)n[nH]c2-c2ccc(Cl)cc2)c1	1.7	·	4.0	71.2*	-71.2
O=C(CSCc1ccccc1Cl)Nc1ccc2c(c1)OCCO2	-7.3	·	7.3	-1.7	1.7
Nc1nc(-c2ccccc2)c(N=Nc2cccc3ccccc23)s1	-6.9	·	-4.3	133.8*	-133.8
CCOC(=O)[C@]12CCCC3=C1N(CCC3)C(=O)[C@@H](CC(=O)N1CCC(c3ccccc3)CC1)C2	·	·	-1.6	·	·
C/C(=N\NC(N)=S)C1(C)CCCCC1	22.2	·	-4.9	77.9*	-77.9
COc1ccc(Nc2nc(Nc3ccc(OC)cc3)nc(-n3[nH]c(=O)c(C)c3C)n2)cc1	56.2*	57.5*	1.1	19.1	-19.1
COC(=O)C1=C(C)N(Cc2ccc(C(F)(F)F)cc2)C(=NCc2ccccc2C(F)(F)F)NC1c1ccc(F)cc1 (stereo unspecified)	·	·	-2.8	·	·
O=C(NC(=S)NNC(=O)c1ccccc1O)c1ccccc1	-4.5	·	-1.1	99.5*	-99.5
SMILES	Vif imaging	TAG inh	SMARCA2 act	SR-BI HDL uptake	SR-BI uptake up
COCCNc1nc(-c2ccccc2)nc2ccccc12	-4.7	5.9	-3.2	31.2	-31.2
C[C@@H]1CN([C@H](C)CO)C(=O)c2c(c3ccccc3n2C)-c2ccccc2CO[C@H]1CN(C)Cc1ccccc1	·	34.0	-5.9	·	·
C#Cc1ccc([C@H]2C=C(C(=O)NCc3ccccc3)O[C@@H](OCc3ccc(CO)cc3)C2)cc1	-0.4	-7.5	0.8	12.1	-12.1
CCOC(=O)Cc1csc(NC(=O)c2sc3nc4ccc(C)cc4cc3c2N)n1	-8.8	·	3.8	7.0	-7.0
O=C(c1ccccc1O)N1N=C(C(F)(F)F)CC1(O)c1ccc([N+](=O)[O-])cc1 (stereo unspecified)	-6.4	-4.6	-2.0	71.2*	-71.2
CCn1c(NC(=O)c2cccc(Cn3cc(Cl)cn3)c2)nc2ccccc21	-12.0	-14.8	-6.1	92.5*	-92.5
O=C(CC1CCCC1)N[C@H](C(=O)N1CCC[C@H]1C(=O)NC1CCCC1)C1CCCCC1	·	·	-3.4	·	·
CC(C)C(=O)NCCc1nc(-c2ccccc2Cl)no1	83.3*	6.8	0.3	-6.3	6.3
